Experimental data published in ChEMBL document CHEMBL4014308, “Amphiphilic Tobramycin-Lysine Conjugates Sensitize Multidrug Resistant Gram-Negative Bacteria to Rifampicin and Minocycline” (J Med Chem, 2017).

Tests used:
Format in all cases: functional
Acinetobacter baumannii [1] = test: Potentiation of minocycline-induced antibacterial activity against multidrug-resistant Acinetobacter baumannii AB030 at 4 ug/ml after 18 hrs by checkerboard assay
Procedure, shortened: (§1)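 Checkerboard in Mueller-Hinton broth: antibiotic serially diluted along one axis and adjuvant along the other (10 × 7 matrix). Inoculum from a 0.5 McFarland saline suspension diluted 1:50 in MHB; 18 h at 37 °C, then plate read. MIC is the lowest concentration with no growth. FIC of each agent is its concentration in a no-growth well divided by its MIC alone; FIC index is the sum of both. FIC index ≤0.5 counts as synergy.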

Acinetobacter baumannii [2] = test: Synergistic antibacterial activity against multidrug-resistant Acinetobacter baumannii AB031 after 18 hrs in presence of rifampicin by checkerboard assay; conditions: AB031, 18 h
Procedure, shortened: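 Checkerboard in MHB with a 10 × 7 matrix: antibiotic serially diluted along one axis, adjuvant along the other. Inoculum was a 1:50 dilution of a 0.5 McFarland suspension, incubated 18 h at 37 °C and read on a plate reader. Each FIC is the concentration in a no-growth well divided by the MIC alone; FIC index is their sum, with ≤0.5 taken as synergy.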

Acinetobacter baumannii [3] = test: Potentiation of minocycline-induced antibacterial activity against multidrug-resistant Acinetobacter baumannii 110193 at 4 ug/ml after 18 hrs by checkerboard assay; procedure, shortened: as §1
Pseudomonas aeruginosa [4] = test: Synergistic antibacterial activity against Pseudomonas aeruginosa PAO1 after 18 hrs in presence of vancomycin by checkerboard assay; conditions: PAO1, 18 h
Procedure, shortened: (§2)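 Checkerboard in MHB: antibiotic diluted along one axis and adjuvant along the other (10 × 7 matrix). Inoculum was a 1:50 dilution in MHB of a 0.5 McFarland saline suspension; incubated 18 h at 37 °C. Each FIC = concentration in the no-growth well divided by the MIC alone; FIC index = sum of both FICs. ≤0.5 synergy, 0.5–4 no interaction, ≥4 antagonism.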

Pseudomonas aeruginosa [5] = test: Potentiation of minocycline-induced antibacterial activity against multidrug/extremely drug-resistant/colistin-resistant Pseudomonas aeruginosa isolate 91433 at 4 ug/ml after 18 hrs by checkerboard assay; procedure, shortened: as §1
Pseudomonas aeruginosa [6] = test: Potentiation of rifampicin-induced antibacterial activity against multidrug/extremely drug-resistant/colistin-susceptible Pseudomonas aeruginosa isolate 101885 assessed as fold reduction in rifampicin MIC at 4 ug/ml after 18 hrs by checkerboard assay relative to control
Procedure, shortened: (§3)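 Checkerboard in Mueller-Hinton broth, 10 × 7 matrix, with the adjuvant held at 4 µg/mL. Inoculum from a 0.5 McFarland suspension diluted 1:50; 18 h at 37 °C. Antibiotic MIC (lowest concentration with no growth) with adjuvant is compared with the antibiotic MIC alone, giving a fold reduction.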

Staphylococcus aureus = test: Antibacterial activity against methicillin resistant Staphylococcus aureus ATCC 33592 after 18 hrs by microtiter dilution assay; conditions: ATCC 33592, 18 h
Procedure, shortened: (§4)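 Broth microdilution following CLSI guidelines. An overnight culture was adjusted to 0.5 McFarland in saline, then diluted 1:50 in Mueller-Hinton broth. This inoculum was added in equal volume to 2-fold serial dilutions of agent in MHB and incubated 18 h at 37 °C. MIC was the lowest concentration with no visible growth.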

Pseudomonas aeruginosa [7] = test: Potentiation of gentamicin-induced antibacterial activity against Pseudomonas aeruginosa PAO1 at 4 ug/ml after 18 hrs by checkerboard assay; procedure, shortened: as §1
Pseudomonas aeruginosa [8] = test: Potentiation of rifampicin-induced antibacterial activity against multidrug/extremely drug-resistant/colistin-susceptible Pseudomonas aeruginosa isolate 101885 at 4 ug/ml after 18 hrs by checkerboard assay; procedure, shortened: as §1
Acinetobacter baumannii [9] = test: Potentiation of rifampicin-induced antibacterial activity against multidrug-resistant Acinetobacter baumannii 110193 at 4 ug/ml after 18 hrs by checkerboard assay; procedure, shortened: as §1
Pseudomonas aeruginosa [10] = test: Potentiation of novobiocin-induced antibacterial activity against Pseudomonas aeruginosa PAO1 at 4 ug/ml after 18 hrs by checkerboard assay
Enterobacter cloacae = test: Potentiation of minocycline-induced antibacterial activity against multidrug-resistant Enterobacter cloacae 117029 at 4 ug/ml after 18 hrs by checkerboard assay; procedure, shortened: as §1
Streptococcus pneumoniae = test: Antibacterial activity against Streptococcus pneumoniae ATCC 49619 after 18 hrs by microtiter dilution assay; conditions: ATCC 49619, 18 h
Procedure, shortened: (§5)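 Broth microdilution per CLSI. Overnight culture adjusted to 0.5 McFarland in saline, diluted 1:50 in Mueller-Hinton broth, and added to an equal volume of 2-fold serial compound dilutions in MHB. Incubated 18 h at 37 °C. MIC taken as the lowest concentration with no visible growth.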

Acinetobacter baumannii [11] = test: Potentiation of rifampicin-induced antibacterial activity against multidrug-resistant Acinetobacter baumannii AB027 at 4 ug/ml after 18 hrs by checkerboard assay; procedure, shortened: as §1
Acinetobacter baumannii [12] = test: Antibacterial activity against multidrug-resistant Acinetobacter baumannii AB030 after 18 hrs by microtiter dilution assay; conditions: AB030, 18 h; procedure, shortened: as §4
Pseudomonas aeruginosa [13] = test: Potentiation of minocycline-induced antibacterial activity against multidrug/extremely drug-resistant/colistin-susceptible Pseudomonas aeruginosa isolate 100036 assessed as fold reduction in minocycline MIC at 4 ug/ml after 18 hrs by checkerboard assay relative to control; procedure, shortened: as §3
Pseudomonas aeruginosa [14] = test: Potentiation of rifampicin-induced antibacterial activity against multidrug/extremely drug-resistant/colistin-susceptible Pseudomonas aeruginosa isolate P264-104354 at 4 ug/ml after 18 hrs by checkerboard assay
Procedure, shortened: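 Checkerboard broth microdilution in MHB: antibiotic serially diluted along one axis, adjuvant along the other (10 × 7 matrix). Inoculum from 0.5 McFarland saline suspension diluted 1:50 in MHB; 18 h at 37 °C. MIC taken as lowest concentration with no growth. FIC per agent = combination MIC/MIC alone; FIC index = sum (≤0.5 synergy).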

Pseudomonas aeruginosa [15] = test: Antibacterial activity against multidrug/extremely drug-resistant/colistin-susceptible Pseudomonas aeruginosa isolate P262-101856 infected in Galleria mellonella assessed as mortality at 75 mg/kg after 24 hrs relative to control; conditions: isolate P262-101856, 24 h
Procedure, shortened: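 Galleria mellonella larvae (about 250 mg, used within 7 days; 15 per group) were injected with 10 µL of XDR P. aeruginosa P262 at 1.0×10^3 CFU/mL. At 2 h they received a single 10 µL injection: monotherapy at 75 mg/kg, or combinations at 12.5+12.5 to 75+75 mg/kg. PBS vehicle served as control. Survival was scored over 24 h at 37 °C.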

Klebsiella pneumoniae = test: Synergistic antibacterial activity against multidrug-resistant Klebsiella pneumoniae 116381 after 18 hrs in presence of rifampicin by checkerboard assay; conditions: Klebsiella pneumoniae, 116381, 18 h
Procedure, shortened: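 Checkerboard in Mueller-Hinton broth: antibiotic serially diluted along one axis and adjuvant along the other (10 × 7 matrix). Inoculum was overnight culture set to 0.5 McFarland in saline, then diluted 1:50 in broth. Incubated 18 h at 37 °C. MIC was the lowest concentration with no growth. FIC index is the sum of both FICs (combination concentration ÷ MIC alone); ≤0.5 counted as synergy.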

Pseudomonas aeruginosa [16] = test: Synergistic antibacterial activity against Pseudomonas aeruginosa PAO1 after 18 hrs in presence of meropenem by checkerboard assay; conditions: PAO1, 18 h; procedure, shortened: as §2
Enterococcus faecium = test: Antibacterial activity against Enterococcus faecium ATCC 27270 after 18 hrs by microtiter dilution assay; conditions: ATCC 27270, 18 h; procedure, shortened: as §5
Pseudomonas aeruginosa [17] = test: Synergistic antibacterial activity against Pseudomonas aeruginosa PAO1 after 18 hrs in presence of gentamicin by checkerboard assay; conditions: PAO1, 18 h; procedure, shortened: as §2

## Cl.Cl.Cl.Cl.Cl.Cl.Cl.NCCCC[C@H](N)C(=O)N(CCCCCCCCCCCCO[C@@H]1[C@@H](O[C@H]2O[C@H](CO)[C@@H](O)[C@H](N)[C@H]2O)[C@H](N)C[C@H](N)[C@H]1O[C@H]1O[C@H](CN)[C@@H](O)C[C@H]1N)Cc1c2ccccc2c(Cl)c2ccccc12
Acinetobacter baumannii [1]
  fractional inhibitory concentration index (FICI): 0.375
Acinetobacter baumannii [2]
  MIC: 1 µg/mL
Acinetobacter baumannii [3]
  fractional inhibitory concentration index (FICI): 0.63
Pseudomonas aeruginosa [4]
  MIC: 4 µg/mL
Pseudomonas aeruginosa [5]
  fractional inhibitory concentration index (FICI): 0.266
Pseudomonas aeruginosa [6]
  fold change (FC): 128
Staphylococcus aureus
  MIC: 8 µg/mL
Pseudomonas aeruginosa [7]
  fractional inhibitory concentration index (FICI): 1.125
Pseudomonas aeruginosa [8]
  fractional inhibitory concentration index (FICI): 0.094
Acinetobacter baumannii [9]
  fractional inhibitory concentration index (FICI): 0.095
Pseudomonas aeruginosa [10]
  fractional inhibitory concentration index (FICI): 0.071
Enterobacter cloacae
  fractional inhibitory concentration index (FICI): 0.062
Streptococcus pneumoniae
  MIC: 32 µg/mL
Acinetobacter baumannii [11]
  fractional inhibitory concentration index (FICI): 0.079
Acinetobacter baumannii [12]
  MIC: 64 µg/mL
Pseudomonas aeruginosa [13]
  fold change (FC): 32
Pseudomonas aeruginosa [14]
  fractional inhibitory concentration index (FICI): 0.094
Pseudomonas aeruginosa [15]
  mortality at 75 mg/kg: 100%
Klebsiella pneumoniae
  MIC: 4 µg/mL
Pseudomonas aeruginosa [16]
  MIC: 1 µg/mL
Enterococcus faecium
  MIC: 8 µg/mL
Pseudomonas aeruginosa [17]
  MIC: 4 µg/mL
